Test results: ChEMBL document CHEMBL1125253, “Allosteric modifiers of hemoglobin. 1. Design, synthesis, testing, and structure-allosteric activity relationship of novel hemoglobin oxygen affinity decreasing agents” (J Med Chem, 1991)
Several values for one entry are separate records, joined by “and”; a condition that tells them apart may be missing. Identical values can stand only once.

Experiments:
[1] = molecular target: T1, Hemoglobin HbA (Homo sapiens) (UniProt P69905+P68871); assay: Oxygen pressure in mmHg at which the […] hemoglobin solution (in presence of 10 mM compound) was 50% saturated with oxygen.; format: protein-complex assay
T1 sequence (P68871 2-147 partner limits assumed): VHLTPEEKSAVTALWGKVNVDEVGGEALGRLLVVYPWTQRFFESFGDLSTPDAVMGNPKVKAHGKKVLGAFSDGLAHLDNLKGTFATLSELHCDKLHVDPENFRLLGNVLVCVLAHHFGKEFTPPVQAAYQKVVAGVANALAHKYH
T1 sequence (P69905 2-142 limits assumed): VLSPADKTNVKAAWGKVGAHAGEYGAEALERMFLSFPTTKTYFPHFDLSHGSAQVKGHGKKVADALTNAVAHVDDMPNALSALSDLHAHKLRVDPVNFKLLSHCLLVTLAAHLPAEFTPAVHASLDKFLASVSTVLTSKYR
Procedure, shortened: (§1)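 Purified HbA from washed, lysed erythrocytes (DEAE-Sephacel, pH 8.4 Tris elution), exchanged into 50 mM HEPES pH 7.4. Stock Hb 5.4 mM mixed 1:1 with 20 mM compound in HEPES, giving final 2.7 mM Hb and 10 mM compound (about 4:1). Control is Hb mixed with buffer alone. Oxygen dissociation curves recorded on a Hem-O-Scan analyzer. P50 in mmHg at 50% saturation.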

[2] = molecular target: T1, Hemoglobin HbA (Homo sapiens); assay: Oxygen pressure in mmHg at which the control hemoglobin solution (no compound) was 50% saturated with oxygen.; format: protein-complex assay; procedure, shortened: as §1
[3] = Dose-response study in whole blood at a concentration of 10.0 mM; format: tissue-based
Procedure, shortened: (§2)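 Fresh heparinized whole blood mixed 1:1 with test compound in isosmotic 50 mM HEPES pH 7.4 containing 140 mM NaCl and 10 mM glucose. Hb after addition approximately 1.25 mM. Oxygen dissociation curves recorded on a Hem-O-Scan analyzer. P50 with compound divided by P50 of control.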

[4] = Dose-response study in whole blood at a concentration of 1.0 mM; format: tissue-based; procedure, shortened: as §2
[5] = Dose-response study in whole blood at a concentration of 0.5 mM; format: tissue-based; procedure, shortened: as §2
[6] = Dose-response study in whole blood at a concentration of 4.0 mM; format: tissue-based; procedure, shortened: as §2
[7] = Dose-response study in whole blood at a concentration of 2.0 mM; format: tissue-based; procedure, shortened: as §2

| P50d [1] | P50c [2] | Structure (SMILES) | P50d/P50c [3] | P50d/P50c [4] | P50d/P50c [5] | P50d/P50c [6] | P50d/P50c [7] |
| --- | --- | --- | --- | --- | --- | --- | --- |
| 34 mmHg and 35 mmHg | 18 mmHg | CC(C)(Oc1ccc(CC(=O)Nc2c(Cl)cccc2Cl)cc1)C(=O)O |  |  |  |  |  |
| 40 mmHg and 41 mmHg | 15 mmHg | Cc1ccc(NC(=O)Cc2ccc(OC(C)(C)C(=O)O)cc2)cc1 |  |  |  |  |  |
| 37 mmHg and 60 mmHg and 63 mmHg | 12 mmHg and 19 mmHg (2×) | CC(C)(Oc1ccc(CC(=O)Nc2cc(Cl)c(Cl)c(Cl)c2)cc1)C(=O)O |  |  |  |  |  |
|  | 19 mmHg (2×) and 11.5 mmHg | CC(C)(Oc1ccc(CNC(=O)c2cc(Cl)c(Cl)c(Cl)c2)cc1)C(=O)O |  |  |  |  |  |
| 65 mmHg | 18.2 mmHg and 18 mmHg | CC(C)(Oc1ccc(CC(=O)Nc2ccc(Cl)c(Cl)c2)cc1)C(=O)O |  |  |  |  |  |
| 32 mmHg | 18 mmHg | CC(C)(Oc1ccc(NC(=O)Nc2ccc(Cl)c(Cl)c2)cc1)C(=O)O |  |  |  |  |  |
| 57 mmHg and 56.5 mmHg and 57.8 mmHg | 19.5 mmHg and 19 mmHg (2×) | CC(C)c1ccc(NC(=O)Cc2ccc(OC(C)(C)C(=O)O)cc2)cc1 |  |  |  |  |  |
| 44 mmHg [middle of 4 runs] | 20 mmHg and 17.5 mmHg (2×) and 18 mmHg | CC(C)(Oc1ccc(CC(=O)Nc2ccc(C(F)(F)F)cc2)cc1)C(=O)O |  |  |  |  |  |
| 63 mmHg and 54 mmHg | 20.5 mmHg and 19 mmHg | CC(C)(Oc1ccc(CC(=O)Nc2ccccc2)cc1)C(=O)O |  |  |  |  |  |
| 28 mmHg | 19 mmHg | CC(C)(Oc1ccc(CNC(=O)c2ccccc2Cl)cc1)C(=O)O |  |  |  |  |  |
| 48.5 mmHg and 47 mmHg and 46 mmHg | 19 mmHg | CC(C)(Oc1ccc(CNC(=O)c2cc(Cl)cc(Cl)c2)cc1)C(=O)O |  |  |  |  |  |
| 37 mmHg | 18 mmHg and 19 mmHg | CC(C)(Oc1ccc(CNC(=O)c2cccc(Cl)c2)cc1)C(=O)O |  |  |  |  |  |
| 44 mmHg [middle of 5 runs] | 19 mmHg (4×) and 21 mmHg | CC(C)(Oc1ccc(NC(=O)Cc2ccc(Cl)cc2)cc1)C(=O)O |  |  |  |  |  |
| 35 mmHg and 35.5 mmHg | 18 mmHg and 19 mmHg | CC(C)(Oc1ccc(CNC(=O)c2ccccc2)cc1)C(=O)O |  |  |  |  |  |
| 38.5 mmHg and 40 mmHg | 19 mmHg and 18 mmHg | CC(C)(Oc1ccc(CNC(=O)c2ccc(Cl)c(Cl)c2)cc1)C(=O)O |  |  |  |  |  |
| 52 mmHg [middle of 4 runs] | 15.5 mmHg and 19 mmHg and 18.5 mmHg (2×) | CC(C)(Oc1ccc(CC(=O)Nc2ccc(Cl)cc2)cc1)C(=O)O |  |  |  |  |  |
| 35 mmHg | 19.5 mmHg | CC(C)(Oc1ccc(NC(=O)Cc2ccccc2)cc1)C(=O)O |  |  |  |  |  |
| 48 mmHg and 35 mmHg and 36 mmHg | 18 mmHg and 14 mmHg (2×) | CC(C)(Oc1ccc(NC(=O)Nc2cc(Cl)c(Cl)c(Cl)c2)cc1)C(=O)O |  |  |  |  |  |
| 31 mmHg [middle of 4 runs] | 18 mmHg and 17 mmHg (2×) and 18.5 mmHg | CC(C)(Oc1ccc(CCNC(=O)c2ccc(Cl)cc2)cc1)C(=O)O |  |  |  |  |  |
| 44 mmHg and 65 mmHg and 63 mmHg | 11.8 mmHg and 18 mmHg (2×) | CC(C)(Oc1ccc(NC(=O)Nc2cc(Cl)cc(Cl)c2)cc1)C(=O)O | 2.25 | 1.15 | 0.96 | 1.84 | 1.7 |
| 52 mmHg and 44 mmHg | 20 mmHg and 17.5 mmHg | CC(C)(Oc1ccc(CC(=O)Nc2ccc(F)cc2)cc1)C(=O)O |  |  |  |  |  |
| 75.5 mmHg and 76.5 mmHg and 78 mmHg | 19 mmHg and 19.2 mmHg (2×) | Cc1cc(C)cc(NC(=O)Cc2ccc(OC(C)(C)C(=O)O)cc2)c1 | 3 | 1.53 | 1.07 | 2.61 | 1.93 |
| 32 mmHg | 18 mmHg | CC(C)(Oc1ccc(CCNC(=O)c2ccccc2)cc1)C(=O)O |  |  |  |  |  |
| 48 mmHg (2×) and 49 mmHg | 19 mmHg (2×) and 18 mmHg | CC(C)(Oc1ccc(CNC(=O)c2ccc(Cl)cc2)cc1)C(=O)O |  |  |  |  |  |

| Structure (SMILES) | P50d [1] | P50c [2] | P50d/P50c [3] | P50d/P50c [4] | P50d/P50c [5] | P50d/P50c [6] | P50d/P50c [7] |
| --- | --- | --- | --- | --- | --- | --- | --- |
| CC(C)(Oc1ccc(CC(=O)Nc2cc(Cl)cc(Cl)c2)cc1)C(=O)O | 47 mmHg [middle of 5 runs] | 10.3 mmHg and 11 mmHg (2×) and 19.2 mmHg (2×) | 2.93 | 1.52 | 1.09 | 2.72 | 2 |
